# MPTP block: blocks calcium-induced mitochondrial swelling. isolated mouse mitochondria, Ca2+ swelling absorbance, 30 min. 360,000 compounds, 1.4% hits. inhibition, % at 10 µM;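 active means inhibition of 50% or more, scaled per plate between neutral and stimulator controls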;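 further: 0% = DMSO wells given calcium and 100% = 1 mM EGTA wells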
# procasp3 activ: procaspase-3 (human) activation. P42574. 330,000 compounds, 0.11% hits. activation, % at 8.5 µM. AID 463141. recombinant procaspase-3 D3A, Ac-DEVD-pNA absorbance 405 nm;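 active means activation above the mean of all tested compounds plus 3 SD, cut at about 21% in these data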;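 further: 0% = DMSO alone and 100% = DMSO wells spiked with extra 5 µM PC-3 D3A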
# Target sequence (P42574 whole entry D9A/D28A/D175A): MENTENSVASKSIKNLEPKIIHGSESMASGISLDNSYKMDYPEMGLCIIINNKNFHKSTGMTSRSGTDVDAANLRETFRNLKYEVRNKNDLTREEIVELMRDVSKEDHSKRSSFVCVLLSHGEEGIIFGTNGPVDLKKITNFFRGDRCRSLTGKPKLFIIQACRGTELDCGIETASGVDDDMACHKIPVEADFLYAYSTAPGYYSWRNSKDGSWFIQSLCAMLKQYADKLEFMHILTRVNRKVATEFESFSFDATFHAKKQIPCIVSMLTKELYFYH
#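 Test system: Procaspase-3 D3A mutant, all three cleavage aspartates alanine | Dosing: Single dose, 8.5 µM nominal compound, 0.8% DMSO | Schedule: 1 h preincubation, 2 h reaction | Technique: 405 nm absorbance of p-nitroaniline, reads at 0 and 120 min | Repeats: One well per compound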
# GRIN3A LBD mod: NR3A (human) ligand-binding domain modulation; NR3A LBD differential scanning fluorimetry, Tm shift; 0% = protein alone, 100% = glycine-bound protein; Tm shift relative to glycine control, % at 25 µM; 340,000 compounds, 2.5% hits;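 active means melting temperature shift of at least 10% of the positive control shift, at one fixed dose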
# aDG glyco up: increases alpha dystroglycan glycosylation. Pro5-aDG cells, alpha-DG glycosylation AlphaScreen (IIH6); 0% Pro5, 100% B10-LARGE cell signal. activation, % at 10 µM. 360,000 compounds, 0.22% hits. AID 624168;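 active means activation of at least 8% versus controls, or a plate z-score of at least 8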;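 further: Pro5 are CHO cells carrying HIG-tagged alpha-DG that lacks glycosylation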
# procasp7 counter: counter-screen for procaspase-3 activators: activators of human procaspase-7; P55210; recombinant procaspase-7, Ac-DEVD-pNA absorbance 405 nm; D23A/D198A/D206A triple mutant, cannot self-cleave; scale: DMSO 0, 5 µM enzyme 100; activation, % at 8.5 µM; 330,000 compounds, 0.093% hits; AID 463210;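 active means percent activation above the screen-wide mean plus 3 SD, cut at about 25% in these data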
# Target sequence (P55210 whole entry D23A/D198A/D206A): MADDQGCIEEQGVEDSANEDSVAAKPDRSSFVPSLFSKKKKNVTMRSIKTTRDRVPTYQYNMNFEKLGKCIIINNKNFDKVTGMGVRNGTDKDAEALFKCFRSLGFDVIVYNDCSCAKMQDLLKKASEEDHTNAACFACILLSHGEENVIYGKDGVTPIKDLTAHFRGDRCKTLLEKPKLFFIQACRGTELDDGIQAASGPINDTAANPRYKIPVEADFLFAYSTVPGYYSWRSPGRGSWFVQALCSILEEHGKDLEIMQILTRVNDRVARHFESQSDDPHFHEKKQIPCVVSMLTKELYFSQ
#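 Test system: Procaspase-7 triple mutant (PC-7 D3A). Also added: Ac-DEVD-pNA substrate, 400 µM as added. Schedule: 1 h enzyme–compound preincubation and 2 h substrate reaction, both 25 °C. Signal: p-Nitroaniline absorbance at 405 nm, read at 0 and 120 min. Control set: low DMSO alone, high DMSO plus 5 µM PC-7.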
# MPTP counter: mitochondrial membrane potential, counter-screen; shares compounds with MPTP block; isolated mitochondria, Rhodamine 123 fluorescence; inhibition, % at 10 µM; 5,000 compounds, 78% hits; AID 624504; in the data active means inhibition above about 22%;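 further: 0% = DMSO vehicle and 100% = positive control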
# MPTP abs DR: dose response confirmation of mitochondrial permeability transition pore inhibitors; 780 compounds, 58% hits; shares compounds with MPTP block; isolated mitochondria swelling, absorbance; AID 651561; IC50, µM; in the data active means IC50 below about 20 µM
# MPTP cs DR: counter-screen for mitochondrial permeability transition pore inhibitors, dose response; shares compounds with MPTP block; isolated mitochondria counterscreen, fluorescence read-out; IC50, µM; 780 compounds, 49% hits; in the data active means IC50 below about 80 µM
# The depositor's hits bear a star; i = inactive; · = not tested or not shown. In the library only some 3.7% were active in any assay of this set; here they are far more common.
SMILES,MPTP block,procasp3 activ,GRIN3A LBD mod,aDG glyco up,procasp7 counter,MPTP counter,others
COc1ccc(NC(=O)c2ccco2)cc1S(=O)(=O)N1CCCCC1,0,-7,-3,0,3,·,
Cc1csc(N=Nc2ccc(N(C)C)cc2)[n+]1[O-],68*,·,·,0,·,-22,MPTP abs DR=i;MPTP cs DR=>80
Cc1ccc(C23CC4CC(CC(CN)(C4)C2)C3)cc1,80*,·,-1,9.5*,·,-15,MPTP abs DR=5*;MPTP cs DR=75*
CCCCn1nnnc1C(c1ccc(OC)cc1)N1CCN(C/C=C/c2ccccc2)CC1 (configuration not stated),-2,·,·,0,·,·,
CC(C)C(=O)Nc1cccc(NC(=S)NC(=O)c2ccccc2Cl)c1,2,3,3,0,7,·,
O=C(CSc1ncnc2ccccc12)NCCc1ccccc1,0,8,1,0,6,·,
CCOC(=O)c1c(NC(=S)NC)sc2c1CC(C)(C)SC2,14,-11,-31,-1,-17,·,
CCCOc1ccc(C(=O)C(CN2CCCC2)c2ccccc2)cc1 (configuration not stated),79*,-12,2,0,-3,-11,
O=C(Nc1nnc([C@@H]2C[C@H](O)[C@@H](CO)O2)s1)c1cccc(Cl)c1,-2,·,·,0,·,·,
CCOC(=O)[C@]12CCCC=C1N(Cc1ccco1)C(=O)[C@H](CC(=O)N1CCOCC1)C2,-2,·,·,0,·,·,
CCC/C=C/c1ccc(CN2C(C)C(=O)N(Cc3cn(CCC4OCCCO4)nn3)CCS2(=O)=O)cc1 (configuration not stated),-1,·,·,4,·,·,
Cc1ccc(S(=O)(=O)NNC(=O)C2CC=CCC2C(=O)O)cc1 (configuration not stated),55*,-7,-3,0,-2,2,MPTP abs DR=>100;MPTP cs DR=>80
COc1[nH]c(/N=C/c2ccccc2)c(C#N)c1C#N,87*,-5,-6,0,2,33*,
COc1ccc(NC(=O)N2CCCC(c3nc(-c4ccc(OC)cc4)no3)C2)cc1 (configuration not stated),11,-5,-10,1,21,·,
O=C(Nc1cccc(NC(=O)c2ccc(-c3ccc(Br)cc3)o2)c1)c1ccccc1,-3,-2,-8,0,-4,·,
Cc1ccc(C(=O)Nc2ccc(C(=O)O)cc2)cc1S(=O)(=O)Nc1cccc([N+](=O)[O-])c1,1,4,-4,0,10,·,
O=C(C(=O)c1cc(Br)ccc1O)c1cc(Br)ccc1O,95*,·,20*,0,·,97*,
O=C(COC(=O)c1cc(-c2ccccc2)nc2ccccc12)NC1CC1,1,3,1,0,-3,·,
CC1Cc2ccccc2N1C(=O)c1ccc(F)c(S(=O)(=O)N2CCOCC2)c1 (configuration not stated),0,9,1,0,11,·,
O=C(Nc1ccc(Cl)cc1)C1=Cc2ccccc2OC1,89*,2,20*,0,3,108*,
Cc1noc(C)c1S(=O)(=O)NC(=O)C1(C)CCN1C(=O)CC(c1ccccc1)c1ccccc1 (configuration not stated),-1,·,·,0,·,·,
CCSc1nnc(NC(=O)CSc2nc(CC)nc3c2c(=O)n(C)c(=O)n3C)s1,66*,-1,14*,0,6,19,MPTP abs DR=i;MPTP cs DR=>80
CC(=O)c1c(C)[nH]c(C(=O)OCC(=O)Nc2cc(Cl)ccc2[N+](=O)[O-])c1C,94*,10,-8,3,-5,82*,
CCOC(=O)c1c(NC(=O)C(NCCN(C)C)c2ccccc2)sc2c1CCCC2 (configuration not stated),81*,7,-6,0,6,-11,
O=C1CN(S(=O)(=O)c2ccccc2)CCN1,-2,3,1,0,1,·,
SMILES,MPTP block,procasp3 activ,GRIN3A LBD mod,aDG glyco up,procasp7 counter,MPTP counter,others
Cc1cccc(NC(=O)C2C(c3ccccc3)C2(Cl)Cl)c1C (configuration not stated),71*,-2,-5,0,2,77*,
S=C(NCc1cccs1)Nc1ccc(Br)cc1Cl,75*,-4,1,0,-27,79*,
O=C(Nc1ccc(Br)cc1)/C(=C/c1cccc([N+](=O)[O-])c1)NC(=O)C1CCCCC1,90*,8,-15,0,-1,84*,
O=C(CCN=C1NS(=O)(=O)c2ccccc21)OCc1nnc(-c2ccc([N+](=O)[O-])cc2)o1,-2,8,-2,0,-1,·,
CCC[C@@H](CN[C@@H](CNC)[C@H](C)CC)NCC1CCC(C(C)(C)C)CC1 (some centres not stated),94*,-1,1,2,10,-22,MPTP abs DR=5.3*
CCN(C(=O)COC(=O)CCC(=O)c1ccc(Cl)cc1)c1c(N)n(Cc2ccccc2)c(=O)[nH]c1=O,-1,·,-2,0,·,·,
COc1ccc(C(=O)c2[nH]c(N)c(C(=O)NCCc3c[nH]c4ccccc34)c2-c2ccccc2Br)cc1,0,·,·,0,·,·,
Cc1n[nH]c(C)c1CCCCOc1ccccc1[N+](=O)[O-],85*,-7,-1,1,16,74*,
CCOC(=O)c1sc(-c2ccccc2)cc1NC(=O)Nc1ccc([N+](=O)[O-])cc1,87*,-4,6,0,0,-5,MPTP abs DR=i;MPTP cs DR=<2.5*
OC[C@@H]1CN(Cc2ccc(F)cc2)C[C@H](n2cnc3c(NCc4ccc(F)cc4)ncnc32)O1,0,·,·,0,·,·,
Cc1ccc(Nc2nc(N)nc(COC(=O)C3=COCCO3)n2)cc1,0,-4,2,0,3,·,
Cc1nn(C)c(C)c1CN(Cc1nc(CCC(C)C)no1)C(C)C,103*,7,0,7,9,93*,
Cc1cc(C(O)c2ncc(-c3cccc4ccccc34)[nH]2)ccc1F (configuration not stated),2,·,·,0,·,·,
Cc1sc(NC(=S)NC(=O)c2ccccc2)c(C#N)c1C,70*,-15,-2,0,-30,84*,
CCCCCCCCCS(=O)(=O)N/N=C/c1cccc([N+](=O)[O-])c1,64*,-6,18*,0,2,61*,
CC1CCCC(C)N1C(=O)c1cc(-c2ccc3c(c2)OCO3)on1 (configuration not stated),-1,-4,2,0,8,·,
O=C(/C(N=Nc1cccc([N+](=O)[O-])c1)=C(/O)c1ccc(Br)cc1)C(F)(F)F,78*,-1,·,0,-3,62*,
CC1Cc2cc(S(=O)(=O)NCc3ccccc3)ccc2N1C(=O)C1CCC1 (configuration not stated),72*,7,0,0,8,53*,
C=CCOc1cccc(C2C(C(=O)c3cc4ccccc4o3)=C(O)C(=O)N2c2cc(C)on2)c1 (configuration not stated),1,-14,-7,0,-6,·,
Cc1ccccc1NC(=O)CN(C)S(=O)(=O)c1ccc2c(c1)n(C)c(=O)c(=O)n2C,0,10,2,0,3,·,
